Screens: PubChem BioAssay, Johns Hopkins Ion Channel Center
Rows were chosen to be rich in hits. Some 3.1% of all compounds tested hit in one or more screens of this group.
KCNQ1 inh = inhibitors of human KCNQ1 potassium channel. B-score at 10 µM. AID 2642. 310,000 compounds, 1.3% hits. P51787. CHO-K1 KCNQ1, FluxOR thallium flux fluorescence; stronger effect = higher value;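 active means compounds whose thallium flux B-score, printed positive for inhibition, exceeds three library SD while starting fluorescence stays within three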;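 further: channel opened by potassium depolarization with thallium stimulus after 20 min compound exposure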
KCNQ1 pot = potentiates or activates the human KCNQ1 potassium channel. 310,000 compounds, 0.35% hits. CHO-K1 KCNQ1, thallium flux FluxOR fluorescence; stronger effect = higher value. P51787. B-score at 10 µM. AID 2648;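 active means fluorescence ratio B-score, a plate-corrected score, at least three library SD, with initial intensity B-score within 5 SD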
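Assay system: CHO-K1 cells stably expressing KCNQ1; Medium: assay buffer with matched DMSO; Also added: K+/Tl+ depolarizing stimulus; Dosing: single dose; Timing: dye 90 min, compound 20 min, room temperature; Measured by: kinetic FluxOR thallium fluorescence, 10-s 1-Hz baseline, 110-s post-stimulus read; Read-out: peak-minus-minimum fluorescence over initial fluorescence, negative-control normalized, B-scored.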
KCNK3 block = human KCNK3 channel inhibition, primary screen; O14649; B-score at 10 µM; CHO-KCNK3 thallium flux, FluxOR fluorescence; stronger effect = lower value; 340,000 compounds, 0.84% hits; AID 602410;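 active means B-score under library mean minus 4 SD, starting fluorescence ratio at most library mean plus 5 SD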;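 further: more negative B-score means stronger inhibition of thallium flux through KCNK3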
Target sequence (O14649 whole entry, looked up): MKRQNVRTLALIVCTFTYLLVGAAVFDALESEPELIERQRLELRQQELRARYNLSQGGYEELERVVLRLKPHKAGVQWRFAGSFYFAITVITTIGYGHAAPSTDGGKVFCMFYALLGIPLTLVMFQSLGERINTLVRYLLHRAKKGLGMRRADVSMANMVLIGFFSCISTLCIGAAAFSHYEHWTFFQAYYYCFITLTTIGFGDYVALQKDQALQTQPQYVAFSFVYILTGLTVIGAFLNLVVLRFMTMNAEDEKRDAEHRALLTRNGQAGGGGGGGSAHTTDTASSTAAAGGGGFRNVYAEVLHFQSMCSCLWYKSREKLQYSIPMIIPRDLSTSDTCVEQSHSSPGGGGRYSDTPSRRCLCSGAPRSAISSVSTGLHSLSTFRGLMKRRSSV
hERG protect = compounds protecting human hERG from proarrhythmic drug block; CHO-hERG, FluxOR thallium flux, dofetilide IC70 present; activation (rescue from dofetilide block), less the hit threshold, % at 10 µM; 310,000 compounds, 0.51% hits; AID 1511;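 active means activation above the mean of controls blocked by dofetilide plus 5 SD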;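 further: thallium influx through hERG after potassium depolarization seen as dye fluorescence rise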
KCNK9 block = human KCNK9 channel inhibition; HEK293 KCNK9, FluxOR thallium flux fluorescence; stronger effect = lower value; 310,000 compounds, 1.2% hits; AID 488922; B-score at 10 µM;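 active means ratio B-score over 3 SD below the library mean, with starting fluorescence within 5 SD of its mean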;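 further: negative B-score means less thallium flux so channel inhibition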
KCNK3 confirm = human KCNK3 channel inhibition, confirmation assay. AID 651638. CHO-KCNK3 thallium flux, FluxOR fluorescence; 0% buffer, 100% carvedilol maximal block. ratio percent of control, % at 10 µM. 2,400 compounds, 99% hits. shares compounds with KCNK3 block;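 active means ratio percent of control, averaged over triplicates, above buffer control mean plus 5 SD, cut at about 64% in these data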;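 further: ratio is the fluorescence rise from min to max over baseline after thallium stimulus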
KCNK3 noninduced = KCNK3 inhibitor counter-screen hit in non-induced cells | 2,400 compounds, 40% hits | shares compounds with KCNK3 block | AID 651747 | thallium flux ratio (lower = more inhibition) at 10 µM | non-induced KCNK3 parental cells, FluxOR thallium flux; stronger effect = lower value;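 active means thallium flux ratio, averaged over three wells, more than 5 SD below the buffer control mean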;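 further: host cells are CHO cells without KCNK3 induction; ratio is peak minus trough fluorescence over baseline then normalized to buffer controls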
The depositor's hits bear a star; i = inactive; · = no result shown.

SMILES	KCNQ1 inh	KCNQ1 pot	KCNK3 block	hERG protect	KCNK9 block	KCNK3 confirm	KCNK3 noninduced
CSc1nc(N2CCN(Cc3ccc4c(c3)OCO4)CC2)c2ccccc2n1	i	i	-13*	-10	i	112*	i
O=Cc1ccc(C(=O)OCC(=O)NC(=O)Nc2ccccc2F)cc1	·	·	i	·	·	·	·
O=C(NCCn1cc(SCc2ccc(F)cc2)c2ccccc21)c1ccccc1F	11*	i	-16*	-23	-7.5*	140*	0.12*
Cc1cc2ccccn2c1C(=O)c1ccncc1	i	i	i	-6	i	·	·
Cc1ccccc1N(CC(=O)NCc1ccccc1)C(=O)CCC(=O)Nc1nccs1	i	i	i	-11	i	·	·
CN1C[C@@H]2[C@@H]3C(=O)N(Cc4ccccc4)C(=O)[C@@H]3[C@](Cc3ccccc3)(C1=O)N2C(=O)c1ccc(C(C)(C)C)cc1	·	·	i	·	·	·	·
CCCn1nc([N+](=O)[O-])c(C(C#N)c2nc3ccccc3s2)c(Cl)c1=O (stereo unspecified)	14*	i	-8.8*	-23	i	133*	0.11*
N#Cc1ccccc1S(=O)(=O)N1CCN(C(=O)Cc2coc3cc(O)ccc23)CC1	·	·	-12*	·	·	0	i
CCc1ncc(CN2CCCC(C(=O)Nc3cccc(-c4cccc(C)c4)c3)C2)cn1 (stereo unspecified)	i	i	-11*	-13	i	115*	0.15*
CCCCCCNS(=O)(=O)c1ccc(Cl)s1	i	i	-9.2*	-5	i	94*	i
Cc1ccc(S(=O)(=O)N(C)c2ccc3ccccc3c2)cc1	i	i	-9.4*	-38	i	122*	0.13*
CCOC(=O)c1c(C)oc2ccc(OCc3cc(C(=O)OC)oc3C)cc12	i	i	-10*	-4	i	103*	0.16*
COc1ccc(OC)c(NC(=S)N2c3ccccc3CC2C)c1 (stereo unspecified)	i	i	-9.1*	-8	i	105*	i
CN(C)CCCOC(=O)c1sc2ccccc2c1Cl	i	i	i	-8	i	·	·
CCOC(=O)c1cc(C(C)(C)C)oc1CN	i	i	i	-7	i	·	·
Cc1cc2oc(=O)cc(CN(C)Cc3ccccc3)c2cc1C(C)C	7*	i	-8.9*	-9	i	99*	0.14*
O=S(=O)(NC(=NCCc1ccc(Cl)cc1)c1ccccc1Cl)c1cccs1	i	i	-8.9*	-17	i	114*	0.16*
COC(=O)C(Cc1c[nH]c2ccccc12)NC(=O)C(C)C (stereo unspecified)	i	i	i	-6	i	·	·
Cc1cc(C)n2cc(CSCc3ccco3)nc2n1	i	i	-17*	-3	i	78*	i
CN(C(=O)c1ccc(NC(=O)Cc2cccc(NC(=O)C3CCN(C(=O)c4ccccc4)CC3)c2)cc1)C1CCCC1	·	·	i	·	·	·	·
COCC(=O)Nc1nc2ccccc2s1	i	i	i	-4	i	·	·
Cc1ccc(C2=NS(=O)(=O)N(C)C(C(=O)Nc3ccc4c(c3)OCO4)=C2)cc1	i	i	-10*	-10	-6.7*	122*	0.14*
CCOC(=O)Cc1nn(Cc2ccccc2)c(=O)c2ccccc12	i	i	-9.9*	-15	i	109*	0.15*
CC(=O)Nc1ccc(OCC(O)Cn2nc(C)c(C)c2C)cc1 (stereo unspecified)	i	i	i	-4	i	·	·
OCCNc1nc(Nc2ccccc2)nc2ccccc12	i	i	i	-11	i	·	·
SMILES	KCNQ1 inh	KCNQ1 pot	KCNK3 block	hERG protect	KCNK9 block	KCNK3 confirm	KCNK3 noninduced
CCOC(=O)c1sc(NC(=O)c2ccncc2)c(C#N)c1C	i	i	i	-10	i	·	·
Cc1c(C(C)(C)C)sc(=NC(=O)c2ccccc2O)n1C	i	i	-9.7*	-5	i	65*	i
N#CC1=C(N)Oc2cc(Nc3ccccc3)ccc2C1c1ccncc1 (stereo unspecified)	i	i	-8.8*	-13	-6.8*	106*	i
CCOc1ccc(S(=O)(=O)Nc2cc(NS(=O)(=O)c3ccc(OCC)cc3)cc(C(=O)O)c2)cc1	·	·	i	·	·	·	·
Cc1ccc(C2N(c3ccc(Cl)cc3)C(=O)N3CCCN23)cc1 (stereo unspecified)	i	i	-9.6*	-10	i	90*	i
COc1ccc(OC)c(C2(O)CSC(=Nc3cccnc3)N2Cc2ccco2)c1 (stereo unspecified)	i	i	-11*	-16	i	0	i
CC(OC(=O)C1CC1)C(=O)Nc1cc(C(F)(F)F)ccc1Cl (stereo unspecified)	i	i	-9.9*	-7	i	77*	0.15*
COc1cc(OC)cc(-c2c(-c3cccs3)c3cc(-c4cnc(OC)nc4)ccc3n2C)c1	·	·	i	·	·	·	·
CC(=O)Oc1c(I)cc(I)cc1C(=O)Nc1ccc(Cl)cc1	7*	i	-11*	-16	i	123*	0.13*
Cc1noc(C)c1S(=O)(=O)N(C)C[C@H]1Oc2ccc(NC(=O)NC3CCCCC3)cc2C(=O)N([C@H](C)CO)C[C@@H]1C	·	·	i	·	·	·	·
c1ccc(-c2nc(N3CCNCC3)nc3ccccc23)cc1	i	i	i	-11	i	·	·
COc1cc(C(=O)N(CCc2ccccc2)C2=CC3CCC(C2)N3C)cc(OC)c1OC (stereo unspecified)	i	i	i	-7	i	·	·
CC(C)(C)OC(=O)N1CCCC(C(=O)Nc2ccc(C(=O)N3CCOCC3)cc2)C1 (stereo unspecified)	·	·	i	·	·	·	·
COc1ccc(-c2cc(C(F)(F)F)n3nc(C(=O)N4CCCCC4)cc3n2)cc1	i	i	i	-4	i	·	·
CCc1ccc(NC(=O)c2sc3nc(C)nc(N4CCN(c5ccccn5)CC4)c3c2C)cc1	6*	i	-12*	-15	i	139*	0.11*
COc1cccc(NC(=O)CN(C)C(=O)c2cc(-c3ccc(F)cc3)nc3ccccc23)c1	i	i	-9.3*	-25	i	133*	0.11*
c1coc(CNc2c3c(nc4ncnn24)CCCC3)c1	i	i	i	-7	i	·	·
Fc1ccc(CNc2nc(-c3ccco3)cc(C(F)(F)F)n2)cc1	i	i	-9*	-33	i	136*	0.13*
Cc1ccsc1C(=O)NCCC(c1ccccc1)c1ccccc1	i	i	-9*	-4	i	105*	i
